Screening data as filed in PubChem BioAssay.
This is a sample that favours compounds with a hit; in the whole collection about 2.5% have one here.
PglD DTNB: C. jejuni PglD acetyltransferase inhibitors, primary screen, biochemical, DTNB colorimetric, single point. UDP-N-acetylbacillosamine N-acetyltransferase PglD (Campylobacter jejuni). purified PglD enzyme, DTNB colorimetric CoA detection. inhibition, % at 12.5 µM. 0.098% of 360,000 active. AID 602405, 2012; in the data active = inhibition above about 16%, passing the limit was not always enough; inconclusive = no clear call, values can overlap the other calls
SIRT5 inh: SIRT5 desuccinylase inhibitors, primary screen, biochemical, fluorescence imaging, single point, set 5. NAD-dependent protein deacylase sirtuin-5, mitochondrial (Homo sapiens), Q9NXA8. Purified SirT5, succinyl-peptide AMC, trypsin-coupled fluorescence. inhibition, % at 15 µM. 1.1% of 330,000 active. AID 652115, 2013; in the data active = inhibition above about 15%; inconclusive = no clear call, values can overlap the other calls
E-sel inducer: E-selectin induction in HUVECs, primary screen, imaging, HUVEC, immunofluorescence imaging, single point; 0.37% of 260,000 active; normalized: neutral wells 0, TNF-alpha wells 100; activation, % at 7.58 µM; P16581; AID 686992, 2013;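 active = mean E-selectin-positive cell signal at least 10% of the positive control, reached in at least 60% of replicates, without over 20% cell loss; inconclusive = no rule given, readout overlaps actives, possibly toxicity-flagged; inactive = the rest, including those meeting only one limit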
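Assay system: HUVEC primary endothelial cells. Input: 3,000 HUVEC seeded per well. Doses: one compound dose added by pin transfer. Read-out basis: % PE-positive cells. Benchmarks: TNF-alpha high, DMSO low. Detection: immunofluorescence imaging. Buffer or medium: EGM-2, gelatin.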
DENV2 CPE rescue: inhibitors of DENV2 cytopathic effect, primary screen, cell-based, plate reader, single concentration; CPE inhibition, % at 9.99 µM; DENV2-infected cells, cytopathic effect rescue; 1.7% of 350,000 active; in the data active = CPE inhibition above about 20%, passing the limit was not always enough; inconclusive = no clear call, values can overlap the other calls; tested in BHK-21 cells
ERAP1 HTS inh: human ERAP1 aminopeptidase inhibitors, primary screen, biochemical, single point, plate reader; inhibition, % at 10.7 µM; AID 652197, 2013; 0.15% of 340,000 active; Endoplasmic reticulum aminopeptidase 1 (Homo sapiens), Q9NZ08; recombinant ERAP1, Leu-AMC fluorescence, 60 min;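 active = mean replicate inhibition of at least 30%, or all replicates individually reaching that 30% level; inactive = mean below 30% and not every replicate reaching it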
A number is an active result; 0 = inactive; ? = inconclusive; - = no result given.

SMILES	PglD DTNB	SIRT5 inh	E-sel inducer	DENV2 CPE rescue	ERAP1 HTS inh
CS(=O)(=O)N1[C@@H]2c3ccc(-c4ccc(F)cc4)c(=O)n3C[C@H]1[C@H](CO)[C@H]2C(=O)NCC1CC1	0	0	0	121	0
Cc1ccc(S(=O)(=O)N2CC[C@@H]3[C@H]2c2cc(-c4ccc(C#N)cc4)ccc2N[C@@H]3CO)cc1	0	-	0	24	-
O=S(=O)(c1ccc(F)cc1)N1CCCCN2[C@@H](CO)[C@H](c3ccc(C#CC4CCCC4)cc3)[C@@H]2C1	0	27	-	0	0
Cc1cccc(-c2ccc([C@H]3[C@@H](CO)N4CCCCN(C(=O)c5cccnc5)C[C@@H]34)cc2)c1	0	0	0	32	0
O=C1CN(C(=O)COC(=O)c2cccs2)c2ccccc2N1	0	0	80.0	0	0
c1ccc(CCC2Cc3ccccc3N2)cc1 (stereo unspecified)	0	15	0	0	0
COc1cc(CCCN[C@H](CN)Cc2ccccc2)cc(OC)c1OC	0	-	0	-	-
C[C@@H]1CN([C@H](C)CO)C(=O)Cc2cc(NS(=O)(=O)c3cccs3)ccc2O[C@H]1CN(C)Cc1ccc(C(=O)Nc2ccccc2N)cc1	-	0	0	39	0
C/C(=N\NC(=O)c1ccc(CSc2cccc3cccnc23)cc1)C1CCCCC1	-	0	0	102	0
CC=Cc1ccc2n(c1=O)C[C@@H]1[C@@H](CO)[C@H](C(=O)NCC)N(C(=O)C3CCOCC3)[C@H]21 (mixture of isomers)	0	0	0	0	0
Nc1nnc(SCC(=O)Nc2ccc(N3CCOCC3)c(Cl)c2)s1	0	0	0	0	0
CN(Cc1ccccc1)C(=O)c1ccc(NC(=O)Cc2ccc(NC(=O)C3CCN(C(=O)C4CCC4)CC3)cc2)cc1	0	0	0	53.4	0
C[C@@H]1CCCCO[C@H](CN(C)S(=O)(=O)c2cccs2)[C@H](C)CN([C@@H](C)CO)C(=O)c2cc(NC(=O)c3ccccc3)ccc2O1	0	-	0	0	-
Nc1ccc(-c2c3ccc(=O)cc-3oc3cc(O)ccc23)cc1C(=O)O	-	19	-	0	0
NC(=O)N/N=C/c1ccc(N2CCOCC2)s1	-	0	0	0	0
COCC(=O)Nc1ccc2c(c1)OC[C@H](C)N(C(=O)CC1CC1)C[C@H](C)[C@H](OC)CN(C)C2=O	0	0	0	31	0
CCOc1ccc(CN2CCN(S(=O)(=O)c3ccc(NC(C)=O)cc3)CC2)cc1OC	-	0	-	0	0
Cc1csc(NC(=O)c2ccc3c(c2)OCO3)n1	0	0	0	0	0
Nc1ccc(Nc2ccccc2)c(S(=O)(=O)O)c1	0	55	0	0	0
O=[N+]([O-])c1ccc2c(c1)CCO[C@@]21O[C@H](CCO)C[C@H](O)[C@H]1O	-	0	-	0	0
CO[C@H]1CN(C)C(=O)c2cc(NC(=O)Nc3cc(Cl)cc(Cl)c3)ccc2OC[C@@H](C)NC[C@H]1C	-	103	0	-	-
CCN(CC)c1nc2n(c(=O)n1)CCO2	0	-	-	-	-
CC(=NCc1cccnc1)C1=C(O)c2ccccc2C1=O	0	-	-	-	-
COC(=O)C[C@H]1CC[C@H]2[C@@H](COc3ccc(NC(=O)Nc4c(C)noc4C)cc3C(=O)N2C)O1	0	0	0	0	0
CC1(C)CN(C(=S)Nc2ccc(F)cc2F)C1=O	0	0	0	0	0
SMILES	PglD DTNB	SIRT5 inh	E-sel inducer	DENV2 CPE rescue	ERAP1 HTS inh
COCCCN(C(=O)c1ccc(-c2ccc(C(C)=O)cc2)o1)c1c(N)n(CC(C)C)c(=O)[nH]c1=O	0	0	-	0	0
COc1ccc(-c2cc3ccc(O)cc3oc2=O)cc1	0	0	-	0	0
Cc1ccc(S(=O)(=O)N(C)C[C@@H]2OCCCC[C@H](C)Oc3ccc(NS(=O)(=O)c4ccc(F)cc4)cc3C(=O)N([C@H](C)CO)C[C@@H]2C)cc1	0	25.7	0	0	0
O=S(=O)(NC[C@@H]1N[C@@H](CO)[C@H]1c1ccccc1)c1ccccc1	0	0	0	0	0
COc1ccc(S(=O)(=O)N2CC[C@@H]3[C@H]2c2cc(C#Cc4ccccc4OC)ccc2N[C@@H]3CO)cc1	0	0	0	46	0
C[C@@H]1CCCCO[C@H](CN(C)C(=O)c2ccccc2)[C@H](C)CN([C@@H](C)CO)C(=O)c2cc(NC(=O)CCCCCC(=O)Nc3ccccc3N)ccc2O1	0	0	-	20.3	0
CO[C@H]1CN(C)C(=O)c2cc(NC(=O)Nc3ccccc3Cl)ccc2OC[C@@H](C)NC[C@@H]1C	0	0	0	31	0
C[C@H](CO)N1C[C@H](C)[C@@H](CN(C)C)Oc2cc(C#Cc3ccccc3F)ccc2S1(=O)=O	0	0	104	0	0
COc1ccc(NC(=S)N2CCC(C(=O)c3ccc(Cl)cc3)CC2)cc1	0	0	-	0	0
COc1ccccc1-c1cnc2c(c1)C(=O)N([C@@H](C)CO)C[C@@H](C)[C@H](CN(C)C(=O)CC1CC1)O2	0	0	0	0	0
C[C@@H]1CN([C@H](C)CO)S(=O)(=O)c2ccc(C#CC3CC3)cc2O[C@@H]1CN(C)C(=O)c1cccc(F)c1	0	0	0	0	0
C/C(=N/NC(=O)CNC(=O)Cc1ccccc1)c1ccc(Cl)cc1	0	0	0	0	-
C[C@@H]1CN([C@@H](C)CO)C(=O)c2cc(NS(=O)(=O)c3ccc(Cl)cc3)ccc2O[C@H]1CN(C)Cc1ccc(C(=O)O)cc1	0	0	0	0	0
COc1ccc(S(=O)(=O)N(C)C[C@@H]2Oc3ccc(NC(=O)C4CC4)cc3C(=O)N([C@H](C)CO)C[C@H]2C)cc1	16.1	0	0	?	0
Cc1ccc(Nc2ccc(N)cc2S(=O)(=O)O)cc1	0	56	-	0	0
Cc1ccc(S(=O)(=O)N(C)C[C@@H]2Oc3ccc(NC(=O)c4ccncc4)cc3C(=O)N([C@H](C)CO)C[C@H]2C)cc1	0	0	0	30.6	0
CCCNC(=O)N(C)C[C@@H]1Oc2cc(C#C[C@@H](C)O)ccc2S(=O)(=O)N([C@@H](C)CO)C[C@@H]1C	0	0	0	0	-
